Our source for the IC50 values is ChEMBL document CHEMBL2163321 (J Med Chem, 2012).

For orientation: pIC50 means the negative decadic logarithm of the IC50, by convention in mol/L.

The target of assay [1] is Lysine-specific demethylase 5C (Homo sapiens, UniProt P41229). Kind of assay: Inhibition of human KDM5C catalytic domain expressed in Sf9 cells using methyl lysine peptide substrate by AlphaScreen assay. Summed up: (§1)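 AlphaScreen read-out: immunodetection of the lysine methylation state of the biotinylated histone peptide product, captured on streptavidin and Protein A conjugated beads. Reactions were run in the linear range with 2OG near or below its Km.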

Assay [2] concerns the target Lysine-specific demethylase 6B (Homo sapiens, UniProt O15054). The experiment in a line: Inhibition of human KDM6B catalytic domain expressed in Escherichia coli using methyl lysine peptide substrate by AlphaScreen assay. The essentials:
as §1

Another assay addresses Egl nine homolog 1 (Homo sapiens, UniProt Q9GZT9). The experiment in a line: Inhibition of human PHD2 expressed in Escherichia coli by AlphaScreen assay. (In general: Alpha assays give light when donor and acceptor beads are brought close together.)
Assay [3] in a line: Inhibition of human KDM3A catalytic domain expressed in Sf9 cells methyl lysine peptide substrate by AlphaScreen assay. Summed up:
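AlphaScreen activity assay run within the linear range of the reaction. It immunodetects the lysine methylation state of a biotin-conjugated histone peptide product, using Streptavidin- and Protein A-conjugated beads.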

Assay [4] addresses T1, Lysine-specific demethylase 4E (Homo sapiens, UniProt B2RXH2).
T1 sequence (B2RXH2 whole entry): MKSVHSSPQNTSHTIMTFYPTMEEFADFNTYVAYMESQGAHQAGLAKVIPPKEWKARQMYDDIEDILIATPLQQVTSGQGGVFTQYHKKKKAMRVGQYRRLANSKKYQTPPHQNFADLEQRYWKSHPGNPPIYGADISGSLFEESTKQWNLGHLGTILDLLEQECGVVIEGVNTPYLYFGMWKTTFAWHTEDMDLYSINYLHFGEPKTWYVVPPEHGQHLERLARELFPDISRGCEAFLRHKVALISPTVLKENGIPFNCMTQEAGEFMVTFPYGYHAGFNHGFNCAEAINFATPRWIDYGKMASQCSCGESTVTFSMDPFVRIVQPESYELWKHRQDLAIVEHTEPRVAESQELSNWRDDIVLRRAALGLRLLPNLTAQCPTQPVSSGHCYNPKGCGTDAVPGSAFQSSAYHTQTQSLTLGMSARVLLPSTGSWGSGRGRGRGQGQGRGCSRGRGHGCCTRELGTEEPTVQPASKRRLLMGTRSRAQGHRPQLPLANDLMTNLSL
The experiment in a line: Inhibition of human KDM4E expressed in Escherichia coli using methyl lysine peptide substrate by AlphaScreen assay. The essentials: as §1

Assay [5] has as its target Hypoxia-inducible factor 1-alpha inhibitor (Homo sapiens, UniProt Q9NWT6). Kind of assay: Inhibition of human FIH expressed in Escherichia coli by MALDI assay.
The target in assay [6] is T2, Gamma-butyrobetaine dioxygenase (Homo sapiens, UniProt O75936).
T2 sequence (O75936 whole entry): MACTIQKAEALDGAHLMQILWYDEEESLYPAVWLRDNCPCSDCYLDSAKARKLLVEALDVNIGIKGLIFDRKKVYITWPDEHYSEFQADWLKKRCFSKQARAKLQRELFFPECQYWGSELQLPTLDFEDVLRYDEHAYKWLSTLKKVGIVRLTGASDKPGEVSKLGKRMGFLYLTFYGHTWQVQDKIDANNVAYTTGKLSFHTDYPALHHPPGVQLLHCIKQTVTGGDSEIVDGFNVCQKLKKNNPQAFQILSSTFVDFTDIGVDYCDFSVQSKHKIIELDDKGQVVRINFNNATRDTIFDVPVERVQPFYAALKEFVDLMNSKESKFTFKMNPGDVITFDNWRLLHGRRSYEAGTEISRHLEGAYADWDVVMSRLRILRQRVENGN
Kind of assay: Inhibition of human BBOX1 by fluorescence based assay.

Assay [7] addresses T3, Lysine-specific demethylase 7A (Homo sapiens, UniProt Q6ZMT4).
T3 sequence (Q6ZMT4 whole entry): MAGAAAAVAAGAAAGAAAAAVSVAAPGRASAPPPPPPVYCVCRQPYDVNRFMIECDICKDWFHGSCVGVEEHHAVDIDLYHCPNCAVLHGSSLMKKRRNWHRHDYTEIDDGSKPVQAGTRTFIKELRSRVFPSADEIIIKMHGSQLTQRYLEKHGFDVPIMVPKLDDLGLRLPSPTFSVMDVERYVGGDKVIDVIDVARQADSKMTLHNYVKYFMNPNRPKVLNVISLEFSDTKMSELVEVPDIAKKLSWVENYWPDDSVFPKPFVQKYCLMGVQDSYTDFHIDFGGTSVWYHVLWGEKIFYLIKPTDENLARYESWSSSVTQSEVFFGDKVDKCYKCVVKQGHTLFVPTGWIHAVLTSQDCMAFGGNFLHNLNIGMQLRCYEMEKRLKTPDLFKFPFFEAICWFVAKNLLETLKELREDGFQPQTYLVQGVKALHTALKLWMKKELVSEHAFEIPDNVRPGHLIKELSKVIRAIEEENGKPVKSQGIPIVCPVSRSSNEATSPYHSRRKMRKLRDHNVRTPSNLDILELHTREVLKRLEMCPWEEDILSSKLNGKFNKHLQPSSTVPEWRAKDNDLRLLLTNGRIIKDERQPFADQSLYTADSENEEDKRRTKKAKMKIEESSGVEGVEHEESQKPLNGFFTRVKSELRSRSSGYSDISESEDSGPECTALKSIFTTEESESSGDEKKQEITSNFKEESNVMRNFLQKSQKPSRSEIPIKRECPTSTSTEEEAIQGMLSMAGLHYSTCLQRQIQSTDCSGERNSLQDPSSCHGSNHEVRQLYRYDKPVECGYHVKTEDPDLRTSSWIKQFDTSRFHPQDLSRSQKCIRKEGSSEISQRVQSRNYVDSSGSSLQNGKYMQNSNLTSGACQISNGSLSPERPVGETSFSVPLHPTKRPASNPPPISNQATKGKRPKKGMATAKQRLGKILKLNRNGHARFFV
The experiment in a line: Inhibition of human KDM7A catalytic domain expressed in Escherichia coli by MALDI assay.

In assay [8] the target is T4, Lysine-specific demethylase 2A (Homo sapiens, UniProt Q9Y2K7).
T4 sequence (Q9Y2K7 whole entry): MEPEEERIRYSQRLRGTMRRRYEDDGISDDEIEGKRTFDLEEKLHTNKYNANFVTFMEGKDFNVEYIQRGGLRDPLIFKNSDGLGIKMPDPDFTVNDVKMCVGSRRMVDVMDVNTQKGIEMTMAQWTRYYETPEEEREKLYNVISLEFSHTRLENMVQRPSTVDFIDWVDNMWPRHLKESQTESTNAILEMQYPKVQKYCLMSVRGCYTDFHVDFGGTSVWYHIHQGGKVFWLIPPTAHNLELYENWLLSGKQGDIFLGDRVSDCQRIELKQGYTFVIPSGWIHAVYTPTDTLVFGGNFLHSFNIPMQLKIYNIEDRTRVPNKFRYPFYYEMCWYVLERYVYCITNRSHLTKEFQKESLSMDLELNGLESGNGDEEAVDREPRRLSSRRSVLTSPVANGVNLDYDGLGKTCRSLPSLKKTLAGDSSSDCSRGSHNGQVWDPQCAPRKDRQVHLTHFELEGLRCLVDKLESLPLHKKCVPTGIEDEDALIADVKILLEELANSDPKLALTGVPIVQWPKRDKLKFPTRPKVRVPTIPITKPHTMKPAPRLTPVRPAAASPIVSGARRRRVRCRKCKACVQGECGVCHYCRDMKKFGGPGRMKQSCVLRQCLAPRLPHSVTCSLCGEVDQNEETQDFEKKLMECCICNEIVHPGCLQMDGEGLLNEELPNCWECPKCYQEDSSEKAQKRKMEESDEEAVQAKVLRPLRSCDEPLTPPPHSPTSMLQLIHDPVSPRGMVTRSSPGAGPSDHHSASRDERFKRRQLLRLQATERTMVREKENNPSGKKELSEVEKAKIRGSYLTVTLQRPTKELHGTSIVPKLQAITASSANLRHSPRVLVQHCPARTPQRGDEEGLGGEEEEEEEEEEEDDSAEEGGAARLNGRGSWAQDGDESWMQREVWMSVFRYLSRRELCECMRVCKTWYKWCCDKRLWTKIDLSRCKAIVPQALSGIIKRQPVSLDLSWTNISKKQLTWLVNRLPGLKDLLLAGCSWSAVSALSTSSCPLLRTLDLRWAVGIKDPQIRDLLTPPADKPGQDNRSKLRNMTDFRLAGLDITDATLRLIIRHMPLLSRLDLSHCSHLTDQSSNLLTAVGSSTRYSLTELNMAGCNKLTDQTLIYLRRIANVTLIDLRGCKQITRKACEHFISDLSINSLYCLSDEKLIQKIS
The experiment in a line: Inhibition of human KDM2A expressed in Escherichia coli using methyl lysine peptide substrate by AlphaScreen assay.

The target in assay [9] is Histone lysine demethylase PHF8 (Homo sapiens, UniProt Q9UPP1). The experiment in a line: Inhibition of human PHF8 expressed in Escherichia coli using methyl lysine peptide substrate by AlphaScreen assay.

Each structure is given as a SMILES string. pIC50: −log10 of the molar value.

Chain of Histone lysine demethylase PHF8 (Q9UPP1 whole entry): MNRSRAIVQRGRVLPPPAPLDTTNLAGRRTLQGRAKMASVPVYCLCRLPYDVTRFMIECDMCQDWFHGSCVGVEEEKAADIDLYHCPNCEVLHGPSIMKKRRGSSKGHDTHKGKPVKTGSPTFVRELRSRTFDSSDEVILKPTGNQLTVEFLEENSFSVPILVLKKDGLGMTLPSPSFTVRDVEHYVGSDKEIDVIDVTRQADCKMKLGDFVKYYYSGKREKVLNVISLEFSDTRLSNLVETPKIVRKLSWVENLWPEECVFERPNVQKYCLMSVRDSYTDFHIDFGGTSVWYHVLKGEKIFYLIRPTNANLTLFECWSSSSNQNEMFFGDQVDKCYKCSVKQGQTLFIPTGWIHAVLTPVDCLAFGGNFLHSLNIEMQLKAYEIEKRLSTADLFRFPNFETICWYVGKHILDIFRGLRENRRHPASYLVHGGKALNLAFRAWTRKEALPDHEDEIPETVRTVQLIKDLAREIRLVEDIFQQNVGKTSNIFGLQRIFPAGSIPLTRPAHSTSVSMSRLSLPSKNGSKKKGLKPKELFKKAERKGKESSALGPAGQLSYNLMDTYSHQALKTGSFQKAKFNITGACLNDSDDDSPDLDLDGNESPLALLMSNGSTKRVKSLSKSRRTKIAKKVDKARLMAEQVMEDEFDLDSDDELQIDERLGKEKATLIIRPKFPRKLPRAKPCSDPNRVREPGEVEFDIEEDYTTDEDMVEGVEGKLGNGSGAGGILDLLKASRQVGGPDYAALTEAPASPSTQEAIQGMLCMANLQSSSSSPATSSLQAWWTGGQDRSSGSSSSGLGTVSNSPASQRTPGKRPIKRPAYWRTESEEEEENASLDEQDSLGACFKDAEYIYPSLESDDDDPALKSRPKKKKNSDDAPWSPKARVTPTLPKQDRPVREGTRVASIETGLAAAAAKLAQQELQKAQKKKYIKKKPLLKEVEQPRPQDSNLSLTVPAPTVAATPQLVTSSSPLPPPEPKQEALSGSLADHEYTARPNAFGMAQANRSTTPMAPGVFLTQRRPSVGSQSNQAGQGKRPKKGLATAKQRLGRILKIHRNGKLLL
Chain of Hypoxia-inducible factor 1-alpha inhibitor (Q9NWT6 whole entry): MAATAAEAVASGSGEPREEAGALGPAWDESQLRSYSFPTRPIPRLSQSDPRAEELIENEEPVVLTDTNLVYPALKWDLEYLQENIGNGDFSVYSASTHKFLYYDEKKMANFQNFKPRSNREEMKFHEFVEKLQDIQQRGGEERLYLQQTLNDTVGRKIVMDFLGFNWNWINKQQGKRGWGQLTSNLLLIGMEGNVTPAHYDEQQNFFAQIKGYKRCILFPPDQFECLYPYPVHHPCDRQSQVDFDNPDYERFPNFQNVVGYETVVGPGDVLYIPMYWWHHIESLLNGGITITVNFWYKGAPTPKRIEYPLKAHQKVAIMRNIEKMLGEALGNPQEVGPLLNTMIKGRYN
Chain of Lysine-specific demethylase 6B (O15054 whole entry, the tested form may be a part): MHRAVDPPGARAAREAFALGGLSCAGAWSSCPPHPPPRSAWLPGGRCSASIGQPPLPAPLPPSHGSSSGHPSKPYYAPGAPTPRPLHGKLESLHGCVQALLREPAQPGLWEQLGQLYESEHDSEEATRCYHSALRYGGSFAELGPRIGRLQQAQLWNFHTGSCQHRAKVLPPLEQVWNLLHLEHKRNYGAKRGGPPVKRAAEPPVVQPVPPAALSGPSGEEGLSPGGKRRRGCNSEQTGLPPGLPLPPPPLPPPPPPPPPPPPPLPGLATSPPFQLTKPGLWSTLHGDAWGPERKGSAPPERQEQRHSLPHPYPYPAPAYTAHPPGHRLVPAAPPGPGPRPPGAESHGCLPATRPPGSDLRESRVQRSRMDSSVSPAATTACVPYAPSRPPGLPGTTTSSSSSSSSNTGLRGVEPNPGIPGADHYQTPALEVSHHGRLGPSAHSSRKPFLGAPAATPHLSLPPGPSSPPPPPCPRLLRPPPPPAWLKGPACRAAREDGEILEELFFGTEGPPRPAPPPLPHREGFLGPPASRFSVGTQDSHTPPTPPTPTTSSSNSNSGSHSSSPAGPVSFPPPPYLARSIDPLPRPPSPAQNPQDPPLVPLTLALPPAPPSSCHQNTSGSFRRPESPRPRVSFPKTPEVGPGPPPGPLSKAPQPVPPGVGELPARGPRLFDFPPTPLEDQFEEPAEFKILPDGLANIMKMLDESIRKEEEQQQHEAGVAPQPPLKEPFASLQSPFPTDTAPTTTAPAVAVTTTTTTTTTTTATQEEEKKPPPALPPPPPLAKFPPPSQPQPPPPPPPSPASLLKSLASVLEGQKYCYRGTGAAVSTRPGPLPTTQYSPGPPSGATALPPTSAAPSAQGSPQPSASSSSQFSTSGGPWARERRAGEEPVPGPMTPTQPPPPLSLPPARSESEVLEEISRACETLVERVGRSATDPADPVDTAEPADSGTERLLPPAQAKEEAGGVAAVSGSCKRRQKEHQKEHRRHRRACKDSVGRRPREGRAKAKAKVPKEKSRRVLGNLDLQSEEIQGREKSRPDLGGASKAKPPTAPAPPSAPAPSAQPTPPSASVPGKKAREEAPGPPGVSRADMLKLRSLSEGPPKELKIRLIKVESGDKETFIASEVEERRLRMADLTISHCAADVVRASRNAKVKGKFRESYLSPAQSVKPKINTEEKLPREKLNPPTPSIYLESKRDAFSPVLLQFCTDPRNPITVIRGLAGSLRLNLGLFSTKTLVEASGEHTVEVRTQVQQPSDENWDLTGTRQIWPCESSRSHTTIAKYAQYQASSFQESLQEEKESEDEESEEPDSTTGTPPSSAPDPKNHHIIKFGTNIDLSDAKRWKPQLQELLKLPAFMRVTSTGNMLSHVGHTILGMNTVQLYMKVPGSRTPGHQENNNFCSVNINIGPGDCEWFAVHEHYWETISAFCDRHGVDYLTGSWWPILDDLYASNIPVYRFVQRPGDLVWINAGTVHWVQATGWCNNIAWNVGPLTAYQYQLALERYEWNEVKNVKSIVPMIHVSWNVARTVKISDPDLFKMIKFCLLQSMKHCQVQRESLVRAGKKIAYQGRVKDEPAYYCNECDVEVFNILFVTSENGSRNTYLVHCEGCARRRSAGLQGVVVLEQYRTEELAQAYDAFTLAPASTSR
Chain of Egl nine homolog 1 (Q9GZT9 whole entry, the tested form may be a part): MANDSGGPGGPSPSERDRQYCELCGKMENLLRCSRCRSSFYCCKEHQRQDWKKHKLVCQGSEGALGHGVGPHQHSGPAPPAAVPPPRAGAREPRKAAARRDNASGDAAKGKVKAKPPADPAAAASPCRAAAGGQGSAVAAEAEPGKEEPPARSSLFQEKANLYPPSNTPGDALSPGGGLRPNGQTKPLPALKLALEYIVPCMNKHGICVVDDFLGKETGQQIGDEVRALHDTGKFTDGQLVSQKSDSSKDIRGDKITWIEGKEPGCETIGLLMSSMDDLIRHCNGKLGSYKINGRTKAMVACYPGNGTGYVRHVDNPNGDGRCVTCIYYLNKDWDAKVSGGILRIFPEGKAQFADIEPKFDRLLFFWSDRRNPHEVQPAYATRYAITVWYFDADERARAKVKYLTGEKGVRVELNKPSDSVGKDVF
Chain of Lysine-specific demethylase 5C (P41229 whole entry, the tested form may be a part): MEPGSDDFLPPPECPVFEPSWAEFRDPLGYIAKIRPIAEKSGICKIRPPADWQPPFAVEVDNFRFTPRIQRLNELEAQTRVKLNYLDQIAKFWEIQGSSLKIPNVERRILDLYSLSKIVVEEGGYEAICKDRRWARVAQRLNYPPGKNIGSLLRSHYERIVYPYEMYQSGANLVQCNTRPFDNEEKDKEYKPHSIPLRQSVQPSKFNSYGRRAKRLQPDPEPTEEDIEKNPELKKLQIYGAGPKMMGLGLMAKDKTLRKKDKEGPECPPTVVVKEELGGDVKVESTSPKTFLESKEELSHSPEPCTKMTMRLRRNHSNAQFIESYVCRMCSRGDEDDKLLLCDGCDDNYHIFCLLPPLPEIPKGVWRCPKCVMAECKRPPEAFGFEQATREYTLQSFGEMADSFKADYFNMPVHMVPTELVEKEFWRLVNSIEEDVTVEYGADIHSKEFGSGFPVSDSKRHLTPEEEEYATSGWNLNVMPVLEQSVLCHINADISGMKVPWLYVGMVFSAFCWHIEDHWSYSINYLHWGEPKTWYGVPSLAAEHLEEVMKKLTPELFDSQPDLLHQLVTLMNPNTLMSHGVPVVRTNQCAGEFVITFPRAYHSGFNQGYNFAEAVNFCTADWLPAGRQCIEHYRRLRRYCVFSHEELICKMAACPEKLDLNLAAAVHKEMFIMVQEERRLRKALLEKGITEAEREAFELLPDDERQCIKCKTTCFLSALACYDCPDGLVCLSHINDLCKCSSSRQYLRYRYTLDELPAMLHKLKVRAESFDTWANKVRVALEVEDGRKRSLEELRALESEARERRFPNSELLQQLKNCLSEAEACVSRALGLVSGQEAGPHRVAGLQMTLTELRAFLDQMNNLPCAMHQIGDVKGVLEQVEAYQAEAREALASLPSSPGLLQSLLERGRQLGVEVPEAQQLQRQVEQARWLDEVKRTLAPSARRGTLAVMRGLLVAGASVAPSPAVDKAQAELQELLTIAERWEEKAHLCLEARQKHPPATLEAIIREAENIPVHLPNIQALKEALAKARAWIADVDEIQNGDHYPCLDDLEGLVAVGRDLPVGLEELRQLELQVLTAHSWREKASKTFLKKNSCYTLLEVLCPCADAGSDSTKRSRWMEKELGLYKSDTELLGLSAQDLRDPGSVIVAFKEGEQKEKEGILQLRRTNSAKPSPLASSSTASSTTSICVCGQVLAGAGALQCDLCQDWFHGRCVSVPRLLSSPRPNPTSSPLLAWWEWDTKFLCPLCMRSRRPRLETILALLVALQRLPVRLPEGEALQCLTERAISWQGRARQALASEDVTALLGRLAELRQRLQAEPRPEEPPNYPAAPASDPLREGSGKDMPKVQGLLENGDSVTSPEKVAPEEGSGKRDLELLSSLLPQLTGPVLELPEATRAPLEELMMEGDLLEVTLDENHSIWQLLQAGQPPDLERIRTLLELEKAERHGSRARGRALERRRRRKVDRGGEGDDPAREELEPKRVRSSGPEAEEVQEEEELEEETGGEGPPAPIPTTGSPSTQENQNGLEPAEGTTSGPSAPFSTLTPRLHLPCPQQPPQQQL

`CN(C)NC(=O)CCC(=O)O`: the pIC50 was less than 4.00 in assay [1]; less than 4.00 in assay [2]; less than 4.00 on Egl nine homolog 1; 3.90 in [3]; less than 4.00 in assay [4]; less than 4.00 in assay [5]. Further, the pIC50 in assay [6] was less than 4.00; in assay [7], 5.68.
In the case of `C[N+](C)(C)NC(=O)CCC(=O)O`, the pIC50 is less than 4.00 in [1]; less than 4.00 in assay [2]; less than 4.00 on Egl nine homolog 1; 4.20 in assay [8]; 4.46 in assay [9]; less than 4.00 in assay [3]. In addition, the pIC50 in assay [4], in assay [5] and in [6] was less than 4.00 in each case.
As to `CNNC(=O)CCC(=O)O`, the pIC50 was 5.96 in assay [1]; less than 4.00 in [2]; 4.85 against Egl nine homolog 1; 6.43 in [8]; 5.47 in assay [9]; less than 4.00 in assay [3]. Moreover, the results for the negative logarithm of the IC50 (pIC50) in [4], in assay [5] and in assay [6] were 5.37, less than 4.00 and less than 4.00, respectively.
For the molecule `NNC(=O)CCC(=O)O`, the negative-log IC50 (pIC50) in [1] was 6.32; in assay [2] it was less than 4.00; on Egl nine homolog 1 it was less than 4.00; in assay [8], 6.60; in [9], 6.32; in assay [3] it was less than 4.00. In addition, the values for the pIC50 in [4], in [5] and in assay [6] were 6.70, less than 4.00 and less than 4.00, respectively.
Consider `CN(C)N(C)C(=O)CCC(=O)O`, for which the pIC50 in [1] was less than 4.00; in assay [2], less than 4.00; against Egl nine homolog 1, less than 4.00; in [8], 5.43; in assay [9], 4.94; in assay [3], less than 4.00. In addition, the negative-log IC50 (pIC50) in assay [4], in assay [5] and in assay [6] was less than 4.00 throughout.
With `CC(C)NC(=O)CCC(=O)O`, the negative logarithm of the IC50 (pIC50) (in assay [1]; in assay [2]; against Egl nine homolog 1; in [8]; in assay [9]; in assay [3]) was less than 4.00 in each case. For the same molecule, the negative logarithm of the IC50 (pIC50) in assay [4], in assay [5] and in [6] was less than 4.00 each time.
As to `CN(C)OC(=O)CCC(=O)O`, the negative-log IC50 (pIC50) in assay [1] is 4.38; in assay [2] it was 4.38; against Egl nine homolog 1, 5.20; in assay [8], 5.04; in assay [9] it was 5.16; in assay [3], less than 4.00. Besides, the pIC50 in assay [4], in assay [5] and in assay [6] was less than 4.00 each time.
On to `CN(C)NC(=O)CCC(=O)NN(C)C`, for which the negative logarithm of the IC50 (pIC50) in assay [1] is less than 4.00; in assay [2], less than 4.00; at Egl nine homolog 1, less than 4.00; in assay [8] it was less than 4.00; in assay [9], 3.93; in assay [3], less than 4.00. In addition, the negative-log IC50 (pIC50) in assay [4], in assay [5] and in assay [6] was less than 4.00 in each case.
With `O=C(O)CCC(=O)NO`, the pIC50 in [1] was 5.72; in assay [2] it was 5.96; on Egl nine homolog 1, 4.71; in [8] it was 6.37; in [9], 5.77; in [3], 5.52. Moreover, the figures for the pIC50 in assay [4], in assay [5] and in assay [6] were 6.40, less than 4.00 and less than 4.00, respectively.
`CC(=O)CC(=O)CCC(=O)O` [SUCCINYLACETONE]: the pIC50 in [1] was 5.35; in assay [2], 4.78; against Egl nine homolog 1, less than 4.00; in assay [8], 6.24; in assay [9], 5.64; in assay [3] it was 4.90. Moreover, the figures for the negative-log IC50 (pIC50) in assay [4], in [5] and in assay [6] were 4.62, less than 4.00 and less than 4.00, respectively.
